Assay results reported in the array DNA melting data of Ke et al. (doi:10.1101/2024.01.08.574731).

Columns and labels:
[1] = folding enthalpy; higher = less favourable; fluorescence melt of hairpins on a sequencing array, two-state fit; conditions: sodium 0.088 M
Summary of the method: (§1)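 Two-state fits, bootstrapped, provided melting temperature and folding enthalpy from Cy3 fluorescence normalised to pre-quench Cy3 and to control constructs. Library hairpins with annealed Cy3 and quencher oligos were imaged on a sequenced MiSeq flow cell in 50 mM Na-HEPES pH 8.0, 25 mM NaCl, at 2.5 °C intervals up to 60 °C. Four replicates were combined with inverse-variance weighting. A 9.35 °C upward shift was applied to fitted temperatures to match UV melts.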

[2] = melting temperature; fluorescence melt of hairpins on a sequencing array, two-state fit, raised by 9.35 °C to match UV melts; conditions: sodium 0.088 M
Summary of the method: as §1

Sequence	folding enthalpy [1] [kcal/mol]	Tm [2] [°C]
GCGTCTTAACGC ((((....))))	-26.4	57.5
GCGTGAATACGC ((((....))))	-31.3	61.2
GCGTGACGACGC ((((....))))	-27.2	56.8
GCGTGATACGC ((((...))))	-22.2	55.4
GCGTGCACACGC ((((....))))	-25.7	68
GCGTGCCTACGC ((((....))))	-27.6	57
GCGTGCGAAAGCAACCGC ((((((....)))..)))	-18.6	53.7
GCGTGCGAAAGCAATCGC ((((((....)))..)))	-22.6	52.7
GCGTGCGAAAGCAGCCGC ((((((....)))..)))	-19	55.2
GCGTGCGAAAGCATACGC ((((((....)))..)))	-28.9	63.9
GCGTGCGCACGC ((((....))))	-45.7	62.2
GCGTGCGGAAACGCGTGC ((..(((....)))..))	-27.6	53.5
GCGTGCTACGC ((((...))))	-18.7	62
GCGTGCTCACGC ((((....))))	-25	58.6
GCGTGGCACGC ((((...))))	-31.8	56.8
GCGTGGCCGAAAGGCCGC (((..(((....))))))	-9.18	57.2
GCGTGGCGAAAGCATCGC (((..((....))..)))	-31.9	62.1
GCGTGGCTACGC ((((....))))	-23.4	58.5
GCGTGGGACGC ((((...))))	-16.9	52.4
GCGTGGGGAAACCCATGC ((.((((....)))).))	-42.3	57.9
GCGTGGGGAAACCCGCGC (((.(((....))).)))	-44.8	69
GCGTGGTACGC ((((...))))	-20.5	56.3
GCGTGGTCACGC ((((....))))	-26.3	57.5
GCGTGGTTACGC ((((....))))	-21.7	54.9
GCGTGTCGAAAGACCCGC (((.(((....))).)))	-42	58

Sequence	folding enthalpy [1] [kcal/mol]	Tm [2] [°C]
GCGTGTCGAAAGACTCGC (((.(((....))).)))	-45.2	63.9
GCGTGTGGAAACACGTGC ((..(((....)))..))	-19.1	63.1
GCGTGTGGAAACGTACGC ((((..(....)..))))	-32.9	50.1
GCGTGTTTACGC ((((....))))	-30	55
GCGTTAAGACGC ((((....))))	-22.4	54
GCGTTAGGAAACTAGCGC (((.(((....))).)))	-46.9	52.4
GCGTTATTACGC ((((....))))	-26	53.9
GCGTTCCAACGC ((((....))))	-27.7	55.6
GCGTTCCCACGC ((((....))))	-23.4	51.9
GCGTTCCCGAAAGGGCGC (((..(((....))))))	-27.2	53.9
GCGTTCGAAAGAAAGCGC ((((((....)))..)))	-29.4	53.2
GCGTTCGAAAGAACTCGC ((((((....)))..)))	-17	44.7
GCGTTCGAAAGAAGGCGC ((((((....)))..)))	-33.6	55.6
GCGTTCGACGC ((((...))))	-23.7	53.8
GCGTTCGCACGC ((((....))))	-18.8	56.5
GCGTTCGGAAACAAACGC (((((.(....).)))))	-34.6	47.9
GCGTTCGGAAACGGACGC ((((.((....)).))))	-40.2	64
GCGTTCGGAAACGGATGC ((.(.((....)).).))	-33.1	44.7
GCGTTCTCACGC ((((....))))	-25.9	50.6
GCGTTGAAAAACGC (((((....)))))	-30.2	61.2
GCGTTGCACGC ((((...))))	-23	59.4
GCGTTGCGAAAGCAAGGC ((.((((....)))).))	-30.3	68.5
GCGTTGCGAAAGCACAGC ((..(((....)))..))	-20.9	51.1
GCGTTGCGAAAGCACCGC (((.(((....))).)))	-47.7	59.1
